Key:
Conditions in all cases: in vivo
Adrenal [1] = test: Drug uptake in Sprague-Dawley rat adrenal at 11.7 to 12.3 uCi, iv after 0.5 hrs by liquid scintillation counting; type: ADME, organism-based, Adrenal gland
Outline: (§1)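 Adult male Sprague-Dawley rats, 200–420 g, fed ad libitum. They got ¹²⁵I-labelled agent in saline (9.0–9.5 µCi/mg), 0.1 mL, by tail vein under ether. Five rats per time point were exsanguinated under ether. Organs were excised, rinsed, blotted and weighed. Duplicate samples were counted in a well-scintillation gamma counter (87% efficiency). Results are % administered dose/g, mean ± SEM.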

[2] = Drug uptake in Sprague-Dawley rat bone marrow at 11.7 to 12.3 uCi, iv after 0.5 hrs by liquid scintillation counting; type: ADME, organism-based; outline: as §1
Brain [3] = test: Drug uptake in Sprague-Dawley rat brain at 11.7 to 12.3 uCi, iv after 0.5 hrs by liquid scintillation counting; type: ADME, organism-based; outline: as §1
[4] = Drug uptake in Sprague-Dawley rat diaphragm at 11.7 to 12.3 uCi, iv after 0.5 hrs by liquid scintillation counting; type: ADME, organism-based; outline: as §1
Duodenum [5] = test: Drug uptake in Sprague-Dawley rat duodenum at 11.7 to 12.3 uCi, iv after 0.5 hrs by liquid scintillation counting; type: ADME, organism-based; outline: as §1
[6] = Drug uptake in Sprague-Dawley rat auricle at 11.7 to 12.3 uCi, iv after 0.5 hrs by liquid scintillation counting; type: ADME, organism-based; outline: as §1
[7] = Drug uptake in Sprague-Dawley rat ventricle at 11.7 to 12.3 uCi, iv after 0.5 hrs by liquid scintillation counting; type: ADME, organism-based, Cardiac ventricle
Outline: (§2)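 ¹²⁵I-labelled bisquaternary dissolved in saline (26 mg/2.0 mL), 9.0–9.5 μCi/mg, given in 0.1 mL via tail vein under ether to adult male Sprague-Dawley rats (200–420 g). Rats were killed by exsanguination under ether at 0.5 or 2 h. Organs were excised, rinsed, blotted and weighed, and duplicate samples were gamma-counted in a well-scintillation counter (87% efficiency). Results are % administered dose/g, mean ± SEM, five rats.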

[8] = Drug uptake in Sprague-Dawley rat intervertebral disk at 11.7 to 12.3 uCi, iv after 0.5 hrs by liquid scintillation counting; type: ADME, organism-based; outline: as §1
Kidney [9] = test: Drug uptake in Sprague-Dawley rat kidney at 11.7 to 12.3 uCi, iv after 0.5 hrs by liquid scintillation counting; type: ADME, organism-based; outline: as §1
Liver [10] = test: Drug uptake in Sprague-Dawley rat liver at 11.7 to 12.3 uCi, iv after 0.5 hrs by liquid scintillation counting; type: ADME, organism-based; outline: as §1
Lung [11] = test: Drug uptake in Sprague-Dawley rat lung at 11.7 to 12.3 uCi, iv after 0.5 hrs by liquid scintillation counting; type: ADME, organism-based; outline: as §1
[12] = Drug uptake in Sprague-Dawley rat meninges at 11.7 to 12.3 uCi, iv after 0.5 hrs by liquid scintillation counting; type: ADME, organism-based; outline: as §1
Pituitary gland [13] = test: Drug uptake in Sprague-Dawley rat pituitary at 11.7 to 12.3 uCi, iv after 0.5 hrs by liquid scintillation counting; type: ADME, organism-based; outline: as §1
Pancreas [14] = test: Drug uptake in Sprague-Dawley rat pancreas at 11.7 to 12.3 uCi, iv after 0.5 hrs by liquid scintillation counting; type: ADME, organism-based; outline: as §1
Spleen [15] = test: Drug uptake in Sprague-Dawley rat spleen at 11.7 to 12.3 uCi, iv after 0.5 hrs by liquid scintillation counting; type: ADME, organism-based; outline: as §2
Testes [16] = test: Drug uptake in Sprague-Dawley rat testes at 11.7 to 12.3 uCi, iv after 0.5 hrs by liquid scintillation counting; type: ADME, organism-based, Testis; outline: as §2
Thyroid gland [17] = test: Drug uptake in Sprague-Dawley rat thyroid at 11.7 to 12.3 uCi, iv after 0.5 hrs by liquid scintillation counting; type: ADME, organism-based; outline: as §2
[18] = Drug uptake in Sprague-Dawley rat trachea at 11.7 to 12.3 uCi, iv after 0.5 hrs by liquid scintillation counting; type: ADME, organism-based; outline: as §2
Blood [19] = test: Drug uptake in Sprague-Dawley rat blood at 11.7 to 12.3 uCi, iv after 0.5 hrs by liquid scintillation counting; type: ADME, organism-based; outline: as §1
Adrenal [20] = test: Drug uptake in Sprague-Dawley rat adrenal at 11.7 to 12.3 uCi, iv after 2 hrs by liquid scintillation counting; type: ADME, organism-based, Adrenal gland; outline: as §1
[21] = Drug uptake in Sprague-Dawley rat bone marrow at 11.7 to 12.3 uCi, iv after 2 hrs by liquid scintillation counting; type: ADME, organism-based; outline: as §1
Brain [22] = test: Drug uptake in Sprague-Dawley rat brain at 11.7 to 12.3 uCi, iv after 2 hrs by liquid scintillation counting; type: ADME, organism-based; outline: as §1
[23] = Drug uptake in Sprague-Dawley rat diaphragm at 11.7 to 12.3 uCi, iv after 2 hrs by liquid scintillation counting; type: ADME, organism-based; outline: as §1
Duodenum [24] = test: Drug uptake in Sprague-Dawley rat duodenum at 11.7 to 12.3 uCi, iv after 2 hrs by liquid scintillation counting; type: ADME, organism-based; outline: as §1
[25] = Drug uptake in Sprague-Dawley rat auricle at 11.7 to 12.3 uCi, iv after 2 hrs by liquid scintillation counting; type: ADME, organism-based; outline: as §1
[26] = Drug uptake in Sprague-Dawley rat ventricle at 11.7 to 12.3 uCi, iv after 2 hrs by liquid scintillation counting; type: ADME, organism-based, Cardiac ventricle; outline: as §2
[27] = Drug uptake in Sprague-Dawley rat intervertebral disk at 11.7 to 12.3 uCi, iv after 2 hrs by liquid scintillation counting; type: ADME, organism-based; outline: as §1
Kidney [28] = test: Drug uptake in Sprague-Dawley rat kidney at 11.7 to 12.3 uCi, iv after 2 hrs by liquid scintillation counting; type: ADME, organism-based; outline: as §1
Liver [29] = test: Drug uptake in Sprague-Dawley rat liver at 11.7 to 12.3 uCi, iv after 2 hrs by liquid scintillation counting; type: ADME, organism-based; outline: as §1
Lung [30] = test: Drug uptake in Sprague-Dawley rat lung at 11.7 to 12.3 uCi, iv after 2 hrs by liquid scintillation counting; type: ADME, organism-based; outline: as §1
[31] = Drug uptake in Sprague-Dawley rat meninges at 11.7 to 12.3 uCi, iv after 2 hrs by liquid scintillation counting; type: ADME, organism-based; outline: as §1
Pituitary gland [32] = test: Drug uptake in Sprague-Dawley rat pituitary at 11.7 to 12.3 uCi, iv after 2 hrs by liquid scintillation counting; type: ADME, organism-based; outline: as §1
Pancreas [33] = test: Drug uptake in Sprague-Dawley rat pancreas at 11.7 to 12.3 uCi, iv after 2 hrs by liquid scintillation counting; type: ADME, organism-based; outline: as §1
Spleen [34] = test: Drug uptake in Sprague-Dawley rat spleen at 11.7 to 12.3 uCi, iv after 2 hrs by liquid scintillation counting; type: ADME, organism-based; outline: as §2
Testes [35] = test: Drug uptake in Sprague-Dawley rat testes at 11.7 to 12.3 uCi, iv after 2 hrs by liquid scintillation counting; type: ADME, organism-based, Testis; outline: as §2
Thyroid gland [36] = test: Drug uptake in Sprague-Dawley rat thyroid at 11.7 to 12.3 uCi, iv after 2 hrs by liquid scintillation counting; type: ADME, organism-based; outline: as §2
[37] = Drug uptake in Sprague-Dawley rat trachea at 11.7 to 12.3 uCi, iv after 2 hrs by liquid scintillation counting; type: ADME, organism-based; outline: as §2
Blood [38] = test: Drug uptake in Sprague-Dawley rat blood at 11.7 to 12.3 uCi, iv after 2 hrs by liquid scintillation counting; type: ADME, organism-based; outline: as §1

## C[N+](C)(C)Cc1ccc(C[N+](C)(C)C)c([125I])c1.[I-].[I-]
Adrenal [1]
  Drug uptake: 0.094 % ID/g
[2]
  Drug uptake: 0.132 % ID/g
Brain [3]
  Drug uptake: 0.044 % ID/g
[4]
  Drug uptake: 0.08 % ID/g
Duodenum [5]
  Drug uptake: 0.085 % ID/g
[6]
  Drug uptake: 0.203 % ID/g
[7]
  Drug uptake: 0.121 % ID/g
[8]
  Drug uptake: 0.607 % ID/g
Kidney [9]
  Drug uptake: 3.305 % ID/g
Liver [10]
  Drug uptake: 0.129 % ID/g
Lung [11]
  Drug uptake: 0.257 % ID/g
[12]
  Drug uptake: 0.467 % ID/g
Pituitary gland [13]
  Drug uptake: 0.118 % ID/g
Pancreas [14]
  Drug uptake: 0.075 % ID/g
Spleen [15]
  Drug uptake: 0.137 % ID/g
Testes [16]
  Drug uptake: 0.076 % ID/g
Thyroid gland [17]
  Drug uptake: 0.095 % ID/g
[18]
  Drug uptake: 0.798 % ID/g
Blood [19]
  Drug uptake: 0.277 % ID/g
Adrenal [20]
  Drug uptake: 0.043 % ID/g
[21]
  Drug uptake: 0.078 % ID/g
Brain [22]
  Drug uptake: 0.038 % ID/g
[23]
  Drug uptake: 0.022 % ID/g
Duodenum [24]
  Drug uptake: 0.033 % ID/g
[25]
  Drug uptake: 0.108 % ID/g
[26]
  Drug uptake: 0.018 % ID/g
[27]
  Drug uptake: 0.087 % ID/g
Kidney [28]
  Drug uptake: 1.834 % ID/g
Liver [29]
  Drug uptake: 0.085 % ID/g
Lung [30]
  Drug uptake: 0.087 % ID/g
[31]
  Drug uptake: 0.658 % ID/g
Pituitary gland [32]
  Drug uptake: 0.082 % ID/g
Pancreas [33]
  Drug uptake: 0.03 % ID/g
Spleen [34]
  Drug uptake: 0.094 % ID/g
Testes [35]
  Drug uptake: 0.034 % ID/g
Thyroid gland [36]
  Drug uptake: 0.06 % ID/g
[37]
  Drug uptake: 0.089 % ID/g
Blood [38]
  Drug uptake: 0.015 % ID/g

Reference: ChEMBL document CHEMBL3227952, “Potential organ- or tumor-imaging agents. 18. Radioiodinated diamines and bisquaternaries” (J Med Chem, 1979)
